From ChEMBL document CHEMBL4665711, “Synthesis of (Z)-3-(arylamino)-1-(3-phenylimidazo[1,5-a]pyridin-1-yl)prop-2-en-1-ones as potential cytotoxic agents” (Bioorg Med Chem Lett, 2020)

Experiments:
MDA-MB-231 = assay: Cytotoxicity against human MDA-MB-231 cells assessed as reduction in cell viability incubated for 48 hrs by MTT assay; type: functional, cell-based; conditions: MDA-MB-231, 48 h
Method in brief: (§1)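 Cancer cell lines were exposed to drug for 48 h, and the 50% inhibitory concentration was determined. Values are averages of three individual experiments. A549, HCT-116, BT-474 and MDA-MB-231 are human lines; B16F10 is a murine melanoma line.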

BT-474 = assay: Cytotoxicity against human BT-474 cells assessed as reduction in cell viability incubated for 48 hrs by MTT assay; type: functional, cell-based; conditions: BT-474, 48 h; method in brief: as §1
B16-F10 = assay: Cytotoxicity against mouse B16-F10 cells assessed as reduction in cell viability incubated for 48 hrs by MTT assay; type: functional, cell-based; conditions: B16-F10, 48 h; method in brief: as §1
A549 = assay: Cytotoxicity against human A549 cells assessed as reduction in cell viability incubated for 48 hrs by MTT assay; type: functional, cell-based; conditions: A549, 48 h; method in brief: as §1
HCT-116 = assay: Cytotoxicity against human HCT-116 cells assessed as reduction in cell viability incubated for 48 hrs by MTT assay; type: functional, cell-based; conditions: HCT-116, 48 h; method in brief: as §1
[1] = Cytotoxicity against human breast cancer cells assessed as reduction in cell viability incubated for 24 hrs by MTT assay; type: functional; conditions: Breast cancer cell line
[2] = Cytotoxicity against human lung cancer cells assessed as reduction in cell viability incubated for 24 hrs by MTT assay; type: functional; conditions: Lung cancer cell line
[3] = Cytotoxicity against human lung cancer cells assessed as reduction in cell viability incubated for 48 hrs by MTT assay; type: functional; conditions: Lung cancer cell line

| Compound | IC50 (MDA-MB-231) | IC50 (BT-474) | IC50 (B16-F10) | IC50 (A549) | IC50 (HCT-116) | GI50 [1] | GI50 [2] | IC50 [3] |
| --- | --- | --- | --- | --- | --- | --- | --- | --- |
| COc1ccc(N/C=C\C(=O)c2nc(-c3ccccc3)n3ccccc23)cc1 | 28.2 µM | 12.8 µM | 1.79 µM | > 30 µM | 7.01 µM | – | – | – |
| O=C(/C=C\Nc1ccc(F)cc1)c1nc(-c2ccc(C(F)(F)F)cc2)n2ccccc12 | > 30 µM | > 30 µM | > 30 µM | > 30 µM | > 30 µM | – | – | – |
| O=C(/C=C\Nc1ccc(F)cc1)c1nc(-c2ccc(F)cc2)n2ccccc12 | 25.1 µM | 16.9 µM | > 30 µM | 13.2 µM | > 30 µM | – | – | – |
| O=C(/C=C\Nc1ccc2cc[nH]c2c1)c1nc(-c2ccc(C(F)(F)F)cc2)n2ccccc12 | > 30 µM | > 30 µM | > 30 µM | > 30 µM | > 30 µM | – | – | – |
| Fc1ccccc1-c1nc(-c2nc3ccc(C(F)(F)F)cc3[nH]2)c2ccccn12 | – | – | – | – | – | 1.37 µM | – | – |
| COc1ccc(-c2nc(C(=O)/C=C\Nc3ccc(Cl)cc3)c3ccccn23)cc1 | > 30 µM | 37.3 µM | 1.24 µM | – | > 30 µM | – | – | – |
| COc1ccc(N/C=C\C(=O)c2nc(-c3ccc(OC)cc3)n3ccccc23)cc1 | > 30 µM | 15.4 µM | 2.12 µM | – | > 30 µM | – | – | – |
| O=C(/C=C\Nc1ccc2[nH]ccc2c1)c1nc(-c2ccc(C(F)(F)F)cc2)n2ccccc12 | 1.18 µM | 5.19 µM | 18.2 µM | 5.19 µM | 27.1 µM | – | – | – |
| COc1ccc(-c2nc(C(=O)/C=C\Nc3ccc4[nH]ccc4c3)c3ccccn23)cc1 | 28.7 µM | 13 µM | 5.12 µM | 4.8 µM | 17.4 µM | – | – | – |
| COc1ccc(N/C=C\C(=O)c2nc(-c3ccc(F)cc3)n3ccccc23)cc1OC | > 30 µM | > 30 µM | > 30 µM | > 30 µM | > 30 µM | – | – | – |
| O=C(/C=C\Nc1ccc(Cl)cc1)c1nc(-c2ccc(C(F)(F)F)cc2)n2ccccc12 | 3.84 µM | 3.82 µM | > 30 µM | 18.5 µM | 11.5 µM | – | – | – |
| O=C1Nc2ccccc2/C1=C\c1nc(-c2ccccc2F)n2ccccc12 | – | – | – | – | – | – | 3.46 µM | – |
| O=C(/C=C\Nc1ccc(O)cc1)c1cn(-c2ccccc2)nc1-c1ccc(F)cc1 | – | – | – | – | – | – | – | 1.5 µM |
| O=C(/C=C\Nc1cnc2ccccc2c1)c1nc(-c2ccccc2)n2ccccc12 | 12.3 µM | 19.7 µM | 3.78 µM | > 30 µM | > 30 µM | – | – | – |
| Cc1cc2cc(N/C=C\C(=O)c3nc(-c4ccc(F)cc4)n4ccccc34)ccc2[nH]1 | > 30 µM | > 30 µM | > 30 µM | > 30 µM | > 30 µM | – | – | – |
| COc1ccc(N/C=C\C(=O)c2nc(-c3ccc(F)cc3)n3ccccc23)cc1 | > 30 µM | 15.7 µM | 2.56 µM | 19.2 µM | > 30 µM | – | – | – |
| O=C(/C=C\Nc1cnc2ccccc2c1)c1nc(-c2ccc(C(F)(F)F)cc2)n2ccccc12 | > 30 µM | > 30 µM | > 30 µM | > 30 µM | > 30 µM | – | – | – |
| COc1ccc(-c2nc(C(=O)/C=C\Nc3ccc(F)cc3)c3ccccn23)cc1 | > 30 µM | > 30 µM | > 30 µM | > 30 µM | > 30 µM | – | – | – |
| COc1ccc(N/C=C\C(=O)c2nc(-c3ccc(C(F)(F)F)cc3)n3ccccc23)cc1OC | > 30 µM | > 30 µM | > 30 µM | > 30 µM | > 30 µM | – | – | – |
| COC(=O)Nc1nc2cc(C(=O)c3cccs3)ccc2[nH]1 [NOCODAZOLE] | 1.83 µM | 2.72 µM | 3.12 µM | 3.63 µM | 2.82 µM | – | – | – |
| COc1ccc(N/C=C\C(=O)c2nc(-c3ccc(C(F)(F)F)cc3)n3ccccc23)cc1 | > 30 µM | > 30 µM | > 30 µM | 21.8 µM | 7.72 µM | – | – | – |
